In ChEMBL document CHEMBL3098082, “Design, synthesis, molecular docking and 3D-QSAR studies of potent inhibitors of enoyl-acyl carrier protein reductase as potential antimycobacterial agents” (Eur J Med Chem, 2014):
Values after ≈ are worked out from the molar mass of the structure shown.

What was measured:
[1] = system: Mycobacterium tuberculosis; experiment: Antimycobacterial activity against Mycobacterium tuberculosis H37Rv after 5 days by microplate alamar blue assay; format: functional; settings: for MIC: Mycobacterium tuberculosis, H37Rv, 120 h
Method in brief: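 M. tuberculosis H37Rv in Middlebrook 7H9 broth; compounds serially diluted on plate at 0.2–100 […] (so in the source); isoniazid reference. Incubated 37 C, 5 days, then 1:1 alamar blue/10% Tween 80 added, further 24 h. Blue = no growth, pink = growth; MIC = lowest concentration preventing blue-to-pink change.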

[2] = system: Vero; experiment: Cytotoxicity against african green monkey Vero cells by MTT assay; format: cell-based; settings: Chlorocebus sabaeus
[3] = system: A549; experiment: Cytotoxicity against human A549 cells by MTT assay; format: cell-based

Compound | -logMIC [1] | MIC [1] | IC50 [2] | IC50 [3]
CC(=O)Nc1ccc(S(=O)(=O)N/N=C(\C)c2ccc(-n3c(C)ccc3C)cc2)cc1 | 6.097 | 0.8 µg/mL (≈ 1.88 µM) | – | –
C/C(=N\NC(=O)c1ccccc1Cl)c1ccc(-n2c(C)ccc2C)cc1 | 4.903 | 12.5 µg/mL (≈ 34.2 µM) | – | –
C/C(=N\NS(=O)(=O)c1ccc(C)cc1)c1ccc(-n2c(C)ccc2C)cc1 | 6.398 | 0.4 µg/mL (≈ 1.05 µM) | 279 µM | 277 µM
C/C(=N\NC(=O)COc1ccc2ccccc2c1)c1ccc(-n2c(C)ccc2C)cc1 | 6.699 | 0.2 µg/mL (≈ 0.486 µM) | 255 µM | 260 µM
C/C(=N\NC(=O)c1ccc(O)cc1)c1ccc(-n2cccc2)cc1 | 4.903 | 12.5 µg/mL (≈ 39.1 µM) | – | –
C/C(=N\NC(=O)c1ccncc1)c1ccc(-n2c(C)ccc2C)cc1 | 4 | 100 µg/mL (≈ 301 µM) | – | –
C/C(=N\NC(=O)c1ccc(Cl)cc1)c1ccc(-n2c(C)ccc2C)cc1 | 4.602 | 25 µg/mL (≈ 68.3 µM) | – | –
C/C(=N\NC(=O)c1ccc(Br)cc1)c1ccc(-n2cccc2)cc1 | 4.301 | 50 µg/mL (≈ 131 µM) | – | –
C/C(=N\NC(=O)c1ccccc1)c1ccc(-n2c(C)ccc2C)cc1 | 4.602 | 25 µg/mL (≈ 75.4 µM) | – | –
C/C(=N\NC(=O)c1ccncc1)c1ccc(-n2cccc2)cc1 | 4.301 | 50 µg/mL (≈ 164 µM) | – | –
C/C(=N\Nc1ccc([N+](=O)[O-])cc1[N+](=O)[O-])c1ccc(-n2c(C)ccc2C)cc1 | 4.903 | 12.5 µg/mL (≈ 31.8 µM) | – | –
C/C(=N\NC(=O)c1ccc(-n2c(C)ccc2C)cc1)c1ccc(-n2c(C)ccc2C)cc1 | 4.602 | 25 µg/mL (≈ 58.9 µM) | – | –
C/C(=N\NC(=O)c1cccnc1)c1ccc(-n2cccc2)cc1 | 4.301 | 50 µg/mL (≈ 164 µM) | – | –
C/C(=N\NC(=O)c1ccccc1Cl)c1ccc(-n2cccc2)cc1 | 4.602 | 25 µg/mL (≈ 74 µM) | – | –
C/C(=N\NC(=O)COc1c(Cl)cc(Cl)cc1Cl)c1ccc(-n2c(C)ccc2C)cc1 | 4.903 | 12.5 µg/mL (≈ 26.9 µM) | – | –
C/C(=N\Nc1ccccc1)c1ccc(-n2c(C)ccc2C)cc1 | 4.602 | 25 µg/mL (≈ 82.4 µM) | – | –
C/C(=N\NC(=O)c1cccnc1)c1ccc(-n2c(C)ccc2C)cc1 | 4 | 100 µg/mL (≈ 301 µM) | – | –
C/C(=N\NC(N)=O)c1ccc(-n2c(C)ccc2C)cc1 | 4.301 | 50 µg/mL (≈ 185 µM) | – | –
C/C(=N\NC(=O)COc1ccccc1)c1ccc(-n2cccc2)cc1 | 4.903 | 12.5 µg/mL (≈ 37.5 µM) | – | –
C/C(=N\NC(=O)COc1ccc(C)cc1)c1ccc(-n2cccc2)cc1 | 4.903 | 12.5 µg/mL (≈ 36 µM) | – | –
C/C(=N\NC(N)=O)c1ccc(-n2cccc2)cc1 | 4 | 100 µg/mL (≈ 413 µM) | – | –
C/C(=N\NC(N)=S)c1ccc(-n2c(C)ccc2C)cc1 | 4.301 | 50 µg/mL (≈ 175 µM) | – | –
C/C(=N\NS(=O)(=O)c1ccc(C)cc1)c1ccc(-n2cccc2)cc1 | 6.097 | 0.8 µg/mL (≈ 2.26 µM) | – | –
CC(=O)Nc1ccc(S(=O)(=O)N/N=C(\C)c2ccc(-n3cccc3)cc2)cc1 | 6.699 | 0.2 µg/mL (≈ 0.504 µM) | 263 µM | 257 µM
NNC(=O)c1ccncc1 [ISONIAZID] | – | 0.25 µg/mL (≈ 1.82 µM) | > 450 µM | > 450 µM
C/C(=N\NS(=O)(=O)c1ccc(N)cc1)c1ccc(-n2c(C)ccc2C)cc1 | 4.903 | 12.5 µg/mL (≈ 32.7 µM) | – | –
C/C(=N\NC(=O)c1ccc(-n2cccc2)cc1)c1ccc(-n2cccc2)cc1 | 4.903 | 12.5 µg/mL (≈ 33.9 µM) | – | –

Compound | -logMIC [1] | MIC [1] | IC50 [2] | IC50 [3]
C/C(=N\NC(=O)c1ccc(Br)cc1)c1ccc(-n2c(C)ccc2C)cc1 | 4.602 | 25 µg/mL (≈ 60.9 µM) | – | –
C/C(=N\NC(=O)COc1ccc(Br)cc1)c1ccc(-n2c(C)ccc2C)cc1 | 5.204 | 6.25 µg/mL (≈ 14.2 µM) | – | –
C/C(=N\NC(=O)COc1ccc2ccccc2c1)c1ccc(-n2cccc2)cc1 | 6.699 | 0.2 µg/mL (≈ 0.522 µM) | 249 µM | 247 µM
C/C(=N\Nc1ccc([N+](=O)[O-])cc1[N+](=O)[O-])c1ccc(-n2cccc2)cc1 | 4.903 | 12.5 µg/mL (≈ 34.2 µM) | – | –
C/C(=N\NC(=O)c1ccc(C)cc1)c1ccc(-n2cccc2)cc1 | 4.301 | 50 µg/mL (≈ 158 µM) | – | –
C/C(=N\NC(=O)c1ccc(O)cc1)c1ccc(-n2c(C)ccc2C)cc1 | 4.602 | 25 µg/mL (≈ 72 µM) | – | –
C/C(=N\NC(=O)COc1ccc(O)cc1)c1ccc(-n2cccc2)cc1 | 4.602 | 25 µg/mL (≈ 71.6 µM) | – | –
C/C(=N\NC(=O)COc1ccccc1Cl)c1ccc(-n2c(C)ccc2C)cc1 | 4.301 | 50 µg/mL (≈ 126 µM) | – | –
C/C(=N\NC(=O)c1ccc(C)cc1)c1ccc(-n2c(C)ccc2C)cc1 | 4.602 | 25 µg/mL (≈ 72.4 µM) | – | –
C/C(=N\Nc1ccccc1)c1ccc(-n2cccc2)cc1 | 4.903 | 12.5 µg/mL (≈ 45.4 µM) | – | –
C/C(=N\NC(=O)COc1ccc(Br)cc1)c1ccc(-n2cccc2)cc1 | 4.301 | 50 µg/mL (≈ 121 µM) | – | –
C/C(=N\NC(=O)c1ccc(Cl)cc1)c1ccc(-n2cccc2)cc1 | 4.301 | 50 µg/mL (≈ 148 µM) | – | –
C/C(=N\NC(=O)COc1ccc(O)cc1)c1ccc(-n2c(C)ccc2C)cc1 | 4.602 | 25 µg/mL (≈ 66.2 µM) | – | –
C/C(=N\NC(=O)COc1ccccc1)c1ccc(-n2c(C)ccc2C)cc1 | 6.097 | 0.8 µg/mL (≈ 2.21 µM) | – | –
C/C(=N\NC(N)=S)c1ccc(-n2cccc2)cc1 | 4.301 | 50 µg/mL (≈ 194 µM) | – | –
Oc1cc(Cl)ccc1Oc1ccc(Cl)cc1Cl [TRICLOSAN] | – | 10 µg/mL (≈ 34.5 µM) | – | –
C/C(=N\NC(=O)COc1ccc(Cl)cc1)c1ccc(-n2cccc2)cc1 | 4.903 | 12.5 µg/mL (≈ 34 µM) | – | –
C/C(=N\NC(=O)COc1cccc2ccccc12)c1ccc(-n2c(C)ccc2C)cc1 | 6.699 | 0.2 µg/mL (≈ 0.486 µM) | 277 µM | 269 µM
C/C(=N\NC(=O)COc1ccc(C)cc1)c1ccc(-n2c(C)ccc2C)cc1 | 5.505 | 3.12 µg/mL (≈ 8.32 µM) | – | –
C/C(=N\NC(=O)COc1ccccc1Cl)c1ccc(-n2cccc2)cc1 | 4.602 | 25 µg/mL (≈ 68 µM) | – | –
C/C(=N\NC(=O)c1ccccc1)c1ccc(-n2cccc2)cc1 | 4.301 | 50 µg/mL (≈ 165 µM) | – | –
C/C(=N\NS(=O)(=O)c1ccc(N)cc1)c1ccc(-n2cccc2)cc1 | 5.204 | 6.25 µg/mL (≈ 17.6 µM) | – | –
C/C(=N\NC(=O)c1ccc(-n2cccc2)cc1)c1ccc(-n2c(C)ccc2C)cc1 | 4.301 | 50 µg/mL (≈ 126 µM) | – | –
C/C(=N\NC(=O)COc1cccc2ccccc12)c1ccc(-n2cccc2)cc1 | 6.398 | 0.4 µg/mL (≈ 1.04 µM) | 240 µM | 243 µM
C/C(=N\NC(=O)c1ccc(-n2c(C)ccc2C)cc1)c1ccc(-n2cccc2)cc1 | 4.602 | 25 µg/mL (≈ 63.1 µM) | – | –
C/C(=N\NC(=O)COc1ccc(Cl)cc1)c1ccc(-n2c(C)ccc2C)cc1 | 5.505 | 3.12 µg/mL (≈ 7.89 µM) | – | –
C/C(=N\NC(=O)COc1c(Cl)cc(Cl)cc1Cl)c1ccc(-n2cccc2)cc1 | 4.301 | 50 µg/mL (≈ 114 µM) | – | –
